# According to ChEMBL document CHEMBL1649139, “A novel gene, erm(41), confers inducible macrolide resistance to clinical isolates of Mycobacterium abscessus but is absent from Mycobacterium chelonae” (2009):
# Key:
# Format in all cases: functional
# [1] = test system: Mycobacteroides abscessus; assay: Antimicrobial activity against Mycobacterium abscessus isolate MC879-2 at day 14 preincubated with 0.1 ug/ml erythromycin for 3 days by broth microdilution method
# [2] = test system: Mycobacteroides abscessus; assay: Antimicrobial activity against Mycobacterium abscessus isolate MC879-2 at day 7 preincubated with 0.1 ug/ml for 3 days by broth microdilution method
# [3] = test system: Mycolicibacterium smegmatis; assay: Antimicrobial activity against Mycobacterium smegmatis transformed with erm allele Mycobacterium abscessus isolate MC879 by broth microdilution method
# [4] = test system: Mycolicibacterium smegmatis; assay: Antimicrobial activity against Mycobacterium smegmatis transformed with erm allele Mycobacterium abscessus isolate MC1028 preincubated with 2 ug/ml erythromycin for 20 to 24 hrs by broth microdilution method
# [5] = test system: Mycolicibacterium smegmatis; assay: Antimicrobial activity against Mycobacterium smegmatis transformed with erm allele Mycobacterium abscessus isolate MC1082 preincubated with 2 ug/ml erythromycin for 20 to 24 hrs by broth microdilution method
# [6] = test system: Mycobacteroides abscessus; assay: Antimicrobial activity against Mycobacterium abscessus isolate MC1028 at day 3 preincubated with 0.1 ug/ml erythromycin for 3 days by broth microdilution method
# Outline: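 Clarithromycin MIC by CLSI-conforming broth microdilution. Before testing, cultures were preincubated for 3 days, either in medium alone or in clarithromycin or erythromycin (tested range 0.01–1 μg/ml). Preincubation ran for at least two generations, judged by turbidity increase. Plates were read on day 3 and on extended incubation at days 5 to 14.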
# [7] = test system: Mycobacteroides abscessus; assay: Antimicrobial activity against Mycobacterium abscessus isolate MC724 at day 14 preincubated with 0.1 ug/ml erythromycin for 3 days by broth microdilution method
# Outline: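 Clarithromycin MIC by broth microdilution following CLSI guidelines. Before testing, organisms were preincubated for 3 days in medium alone or in clarithromycin or erythromycin (0.01–1 μg/ml), long enough for at least two generations judged by turbidity increase. MICs were read on day 3 and again on extended incubation out to day 14.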
# [8] = test system: Mycobacteroides abscessus; assay: Antimicrobial activity against Mycobacterium abscessus isolate MC958 at day 7 preincubated with 0.1 ug/ml for 3 days by broth microdilution method
smiles,measurement,setting,value
CC[C@H]1OC(=O)[C@H](C)[C@@H](O[C@H]2C[C@@](C)(OC)[C@@H](O)[C@H](C)O2)[C@H](C)[C@@H](O[C@@H]2O[C@H](C)C[C@H](N(C)C)[C@H]2O)[C@](C)(OC)C[C@@H](C)C(=O)[C@H](C)[C@@H](O)[C@]1(C)O [CLARITHROMYCIN],MIC,[1],> 32 µg/mL
same,MIC,[2],> 32 µg/mL
same,MIC,[3],2 µg/mL
same,MIC,[4],≤ 0.5 µg/mL
same,MIC,[5],≤ 0.5 µg/mL
same,MIC,[6],≤ 0.5 µg/mL
same,MIC,[7],> 32 µg/mL
same,MIC,[8],> 32 µg/mL
